A short description of data set [1]: Job's plot analysis of Cu. Conditions: PBS pH 7.4, total 30 μM. It counts as physicochemical. The essentials: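 Test compound and Cu(II) mixed in PBS pH 7.4, Cu from 0 to 100 mol %, combined concentration fixed at 30 μM. Equilibrated at least 5 min at room temperature. UV-vis spectra recorded, and stoichiometry read from the break point of the plot versus Cu mole fraction.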

In data set [2] the target is Aβ42 oligomers and fibrils (Homo sapiens, UniProt P05067). Put plainly: Fluorescence turn-on with Aβ42 fibrils and oligomers. It counts as binding. Conditions: 5 μM compound, 25 μM Aβ42 species, PBS; for fluorescence turn-on effect with Aβ aggregates: excitation 470 nm; for maximum emission wavelength in the presence of Aβ aggregates: for DCM-OH-2-MT the LE peak.
Data set [3] is described as follows: pKa by UV-vis spectrophotometric titration. The note with it: pH 3-11, I = 0.1 M NaCl. The format is physicochemical. Put shortly:
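About 20 μM test compound in 0.1 M NaCl titrated with small aliquots of 0.2 M NaOH, from low to high pH (3–11). Run at room temperature under moist N2 flow until spectra stopped changing, giving about 30 UV-vis spectra per compound. Constants fitted with HypSpec. Largest pKa assigned to the phenol O-H.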

Data set [4] has as its system Aβ aggregates in 5xFAD mice. Kind of data set: Real-time in vivo NIR fluorescence imaging. More on the design: species or system mouse. Conditions: 5 mg/kg.
Data set [5] can be described thus: Viscosity sensitivity measurement. The format is physicochemical. The note with it: 10 μM, ethylene glycol/glycerol mixtures. The essentials: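 Mixed until no layering, then fluorescence intensity recorded. log I plotted against log η and fitted by linear regression (log I = x log η + A). Slope x taken as sensitivity.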
The target in data set [6] is Aβ aggregates in 5xFAD mouse brain sections (Homo sapiens, UniProt P05067). Put plainly: Histological staining of 5xFAD mouse brain sections, colocalization with ThS. Conditions: 9-month-old 5xFAD brain sections, 10 μM compound, 2.5 μM ThS.
In another data set the target is Aβ42 peptide (Homo sapiens, UniProt P05067). Kind of data set: In vitro Aβ42 aggregation monitoring. The format is binding. Conditions: 25 μM peptide, 5 μM probe, 37 °C, 0-40 h.
In data set [7] the test system is human neuroblastoma (SH-SY5Y) cells. Kind of data set: Alamar Blue cytotoxicity, SH-SY5Y cells. It counts as cell-based. Conditions: 40 h treatment. The essentials:
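After seeding at 2.0 × 10⁴/well and 24 h growth, medium changed to MEM/F-12 (1:1)/N-2 for 1 h. Cells exposed 40 h to test compound at varying concentrations. Alamar Blue incubation 90 min at 37 °C, then fluorescence measured at 590 nm with 560 nm excitation.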
A general note: The colour change of resazurin is a common sign of viable cells or microbes.

Data set [8] deals with mouse neuroblastoma (N2A) cells. Kind of data set: Alamar Blue cytotoxicity, N2A cells. It counts as cell-based. The note with it: 40 h treatment. The essentials:
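Cells seeded at 2.0 × 10⁴/well and grown 24 h. Medium switched to DMEM/N-2 for 1 h, then test compound added at a range of concentrations for 40 h. Alamar Blue added and incubated 90 min at 37 °C. Fluorescence read at 590 nm (excitation 560 nm).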

Sequence of Aβ aggregates in 5xFAD mouse brain sections (P05067 672-711 limits assumed): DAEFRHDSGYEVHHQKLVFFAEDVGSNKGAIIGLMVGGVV
Sequence of Aβ42 peptide (P05067 672-713 limits assumed): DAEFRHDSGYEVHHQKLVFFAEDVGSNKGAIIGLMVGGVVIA
Sequence of Aβ42 oligomers and fibrils (P05067 672-713 limits assumed): as above

`CN1CCN(C)CCN(Cc2cc(/C=C/C3=CC(=C(C#N)C#N)c4ccccc4O3)cc(CN3CCN(C)CCN(C)CC3)c2O)CC1` [DCM-OH-1-DT]: in data set [1], the “stoichiometry of Cu(II)-ligand complexation in solution” value (“stoichiometry” for short) was “mixture of 1:1 and 2:1 ligand-to-Cu complexes”. In data set [2], the “fluorescence turn-on effect with Aβ aggregates” value (from here on “fluorescence turn-on effect”) is given as “fluorescence enhancement” and the “maximum emission wavelength in the presence of Aβ aggregates” value (from here on “maximum emission wavelength”) was ~ 650 nm.

As to `CN1CCN(C)CCN(Cc2cc(/C=C/C3=CC(=C(C#N)C#N)c4ccccc4O3)ccc2O)CC1` [DCM-OH-1-MT], the “stoichiometry” value in data set [1] is “mixture of 1:1 and 2:1 ligand-to-Cu complexes”. Moreover, in data set [2], the “fluorescence turn-on effect” value is recorded as “fluorescence enhancement” and the “maximum emission wavelength” value is ~ 650 nm.

With `CN1CCN(C)CCN(Cc2cc(/C=C/C=C/C3=CC(=C(C#N)C#N)c4ccccc4O3)cc(CN3CCN(C)CCN(C)CC3)c2O)CC1` [DCM-OH-2-DT], the “stoichiometry” value in data set [1] was “only the 1:1 ligand-to-Cu complexes”. In addition, the “pKa of the phenol O-H (largest pKa value)” value in data set [3] is 9.35. Moreover, in [2], the “maximum emission wavelength” value is “about 730 nm”. Further, the “brain NIR fluorescence signal, AD mice vs WT mice” value in [4] (7-month-old 5xFAD vs WT, 5-, 15-, 30-min post injection) is reported as “significantly higher fluorescence signal in AD mice”. In data set [4] (jugular vein injection, 7-month-old mice), the “time to maximum brain fluorescence signal after injection” value is recorded as “about 15 min”. The “viscosity sensitivity (x value)” value in data set [5] is given as “lowest viscosity sensitivity”. For the same compound, in data set [6], the “labeling pattern of Aβ aggregates on brain sections” value (from here on “labeling pattern of Aβ aggregates”) is given as “bind to the peripheral region of the Aβ aggregates”. Besides, on Aβ42 peptide, the “fluorescence response during Aβ42 aggregation” value is “more significant fluorescence increases at the early stage”.

Take `CN1CCN(C)CCN(Cc2cc(/C=C/C=C/C3=CC(=C(C#N)C#N)c4ccccc4O3)ccc2O)CC1` [DCM-OH-2-MT]: in data set [2], the “second emission peak (ESIPT emission) in the presence of Aβ aggregates” value is listed as 730 nm and the “maximum emission wavelength” value came out at 620 nm. For the same compound, the “labeling pattern of Aβ aggregates” value in data set [6] was “bind to the peripheral region of the Aβ aggregates”.

`N#CC(C#N)=C1C=C(/C=C/C=C/c2ccc(O)cc2)Oc2ccccc21` [DCM-OH-2]: in data set [3], the “pKa of the phenol O-H (largest pKa value)” value turned out to be 11.73. In addition, the “fluorescence turn-on effect” value in data set [2] was “significant fluorescence turn-on effect”. The “maximum emission wavelength” value in data set [2] is given as 620 nm. Also, the cytotoxicity entry in data set [7] and in data set [8] was “slightly more toxic than the others” in each case. For the same compound, the “labeling pattern of Aβ aggregates” value in [6] is listed as “binding to the identical core regions of the Aβ aggregates”. In addition, the “fluorescence response during Aβ42 aggregation” value on Aβ42 peptide is “more significant fluorescence increases at the early stage”.

With `Cc1ccc2c(c1)sc(-c1ccc(N(C)C)cc1)[n+]2C` [ThT, Thioflavin T, reference compound], at Aβ42 peptide, the “fluorescence response during Aβ42 aggregation” value was “minimal fluorescence enhancement from 0–10 h”.

The values are drawn from paper PMC10840928 (Chemistry (Weinheim an der Bergstrasse, Germany), 2023).
